Results: paper PMC10685803 (RSC Chemical Biology, 2023)
≈ marks a conversion by molar mass, not a printed value. One block for each molecule: values may come before it.

B1: DAXX Interacting Domain of ATRX (DID_(ATRX), residues 1190-1325 hATRX) (domain or fragment, human, UniProt P46100 1190-1325, looked up)
chain: RTSTKRKQADITSSSSSDIEDDDQNSIGEGSSDEQKIKPVTENLVLSSHTGFCQSSGDEALSKSVPVTVDDDDDDNDPENRIAKKMLLEEIKANLSSDEDGSSDDEPEEGKKRTGKQNEENPGDEEAKNQVNSESD
B3: DAXX Helical Bundle domain (DHB_(DAXX), residues 55-144 hDAXX) (domain or fragment, human, UniProt Q9UER7 55-144, looked up)
chain: GKKCYKLENEKLFEEFLELCKMQTADHPEVVPFLYNRQQRAHSLFLASAEFCNILSRVLSRARSRPAKLYVYINELCTVLKAHSAKKKLN

Tests used:
[1] = target: T1, DHBDAXX (residues 55-144 hDAXX) (Homo sapiens, UniProt Q9UER7); experiment: Fluorescence polarisation saturation binding of FAM-labelled peptide to DHBDAXX; conditions: fluorescence anisotropy Kd
T1 sequence (Q9UER7 55-144): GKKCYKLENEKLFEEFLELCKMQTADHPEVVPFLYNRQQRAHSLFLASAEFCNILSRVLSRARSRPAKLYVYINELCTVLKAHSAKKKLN

HCT116 cells = experiment: Lactate dehydrogenase; format: cell-based; conditions: chloroalkane versions, 2% serum, 4 and 24 h
Procedure, shortened: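 HCT116 cells were seeded at 5000 per well in DMEM/10% FCS for 24 h, then switched to medium with 2% FCS. They were given titrated peptide (up to 50 μM; 1% v/v DMSO final) for 4 or 24 h, with 1% DMSO-only controls. Released LDH was measured by colorimetric kit and normalised to 0.1% Triton X-100 lysis. Mean of three independent measurements ± 1 SD.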

[2] = Solubility limit of stitched peptides; format: physicochemical; conditions: peptides synthesized with an N-terminal FAM moiety; method not described
[3] = target: B3; experiment: ITC
[4] = target: T1, DHBDAXX (residues 55-144 hDAXX); conditions: read-out: Kd (competitive binding affinity); competitive displacement of FAM-SPEP7 from DHBDAXX
[5] = target: T1, DHBDAXX (residues 55-144 hDAXX); experiment: Isothermal titration calorimetry; format: binding; conditions: ITC, 25 °C, ATRX fragments (Table 1), no unit in table
[6] = target: B1; experiment: ITC
[7] = target: B1; experiment: fluorescence polarisation

dH [3]: -13.3 kcal/mol
Molecule: NDPENRIAKKMLLEEIKANLSSDEDG (peptide, UniProt P46100 1265-1290, looked up) [ATRX (1265–1290) peptide]

dH [3]: -9.3 kcal/mol
Molecule: PENRIAKKMLLEEIKANL (peptide, UniProt P46100 1267-1284, looked up) [ATRX (1267–1284) peptide]

dH [3]: -13.3 kcal/mol
Molecule: DNDPENRIAKKMLLEEIKANLS (peptide, UniProt P46100 1264-1285, looked up) [PEP_(ATRX), peptide fragment of ATRX (1264–1285)]

dH [3]: -10.6 kcal/mol
Molecule: PVTVDDDDDDNDPENRIAKKMLLEEIKANL (peptide, UniProt P46100 1255-1284, looked up) [ATRX (1255–1284) peptide]

dH [3]: -13.4 kcal/mol
Molecule: DDNDPENRIAKKMLLEEIKANLSSDEDG (peptide, UniProt P46100 1263-1290, looked up) [ATRX (1263–1290) peptide]

Kd [4]: 193 nM
ΔG [5]: −9.69
−TΔS [5]: 2.06
ΔH ([5]; error in parentheses): −11.7 (0.10)
B2: DIDATRX: DAXX Interacting Domain of ATRX, residues 1190–1325 hATRX, recombinant (protein)
chain: RTSTKRKQADITSSSSSDIEDDDQNSIGEGSSDEQKIKPVTENLVLSSHTGFCQSSGDEALSKSVPVTVDDDDDDNDPENRIAKKMLLEEIKANLSSDEDGSSDDEPEEGKKRTGKQNEENPGDEEAKNQVNSESD
modifications: left off: His6, N-terminal, state not stated

dH [3]: -13.8 kcal/mol
Molecule: DDDDNDPENRIAKKMLLEEIKANLSSDEDG (peptide, UniProt P46100 1261-1290, looked up) [ATRX (1261–1290) peptide]

The next lines start with the molecule.

Molecule: CC[C@H](C)[C@@H]1NC(=O)[C@H](CCC(=O)O)NC(=O)[C@H](C)NC(=O)[C@H](CC(C)C)NC(=O)[C@H](CC(C)C)NC(=O)[C@H](C)NC(=O)C2(CCCC=CCCCCCC[C@@](C)(C(=O)N[C@@H](C)C(=O)N[C@@H](CC(N)=O)C(=O)N[C@@H](CC(C)C)C(=O)N[C@@H](CO)C(N)=O)NC1=O)CCCC=CCCC[C@](C)(NC(=O)[C@H](CC(N)=O)NC(=O)[C@H](CCC(=O)O)NC(=O)[C@@H]1CCCN1C(=O)[C@@H](N)CC(N)=O)C(=O)N[C@@H]([C@@H](C)CC)C(=O)N[C@@H](C)C(=O)N[C@@H](CCCCN)C(=O)N2 (some centres unmarked) [STPEP7]
fold decrease in binding compared to FAM-SPEP7 [1]: ~7 fold
cellular toxicity (LDH release) (HCT116 cells): no significant cellular toxicity
solubility limit [2]: 49 µM (≈ 110 µg/mL)

Molecule: CC[C@H](C)[C@@H]1NC(=O)[C@H](CCC(=O)O)NC(=O)[C@H](C)NC(=O)[C@H](CC(C)C)NC(=O)[C@H](CC(C)C)NC(=O)C2(CCCC=CCCCCCC[C@@](C)(C(=O)N[C@@H](CC(N)=O)C(=O)N[C@@H](CC(C)C)C(=O)N[C@@H](CO)C(N)=O)NC(=O)[C@H](CCCCN)NC1=O)CCCC=CCCC[C@](C)(NC(=O)[C@H](CCCNC(=N)N)NC(=O)[C@H](CC(N)=O)NC(=O)[C@H](CCC(=O)O)NC(=O)[C@@H]1CCCN1C(=O)[C@H](CC(=O)O)NC(=O)[C@H](CC(N)=O)NC(=O)[C@@H](N)CC(=O)O)C(=O)N[C@@H](C)C(=O)N[C@@H](CCCCN)C(=O)N[C@@H](CCCCN)C(=O)N2 (some centres unmarked) [STPEP2]
cellular toxicity (LDH release) (HCT116 cells): no significant cellular toxicity
solubility limit [2]: 11 µM (≈ 28.9 µg/mL)

Molecule: PVTVDDDDDDNDPENRIAKKMLLEEIKANLSSDED (peptide, UniProt P46100 1255-1289, looked up) [ATRX (1255–1289) peptide]
dH [3]: -12.2 kcal/mol

Molecule: PENRIAKKMLLEEIKANLSSDEDG (peptide, UniProt P46100 1267-1290, looked up) [ATRX (1267–1290) peptide]
dH [3]: -11.9 kcal/mol

Molecule: B1
dH [3]: -11.7 kcal/mol

Molecule: B3
Kd [6]: 80 nM
Kd [7]: 193 nM
